Series [1] is described as follows: Ultraviolet radiation absorbing capacity of the compound at 315 to 400 nm. The format is physicochemical. The following applies: 0.4 µM.
The nature of series [2]: Antioxidant activity assessed as DPPH radical scavenging activity after 30 mins under dark condition. Type of series: functional. The gist of the method: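 Serially diluted samples were run in replicates of four, and 200 μM DPPH (concentration as added) was added. MeOH served as the negative control and rutin (820 μM) as the positive control. A row without DPPH gave the background correction. Plates were held in the dark for 30 min, then read at 517 nm. IC50 was interpolated from % scavenging versus log concentration and reported as mean ± SD.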
For orientation: The DPPH test is a chemical assay of radical scavenging.

The nature of series [3]: Antioxidant activity assessed as DPPH radical scavenging activity after 30 mins under dark condition relative to rutin. The format is functional.

The term IC50 denotes the concentration that gives 50% inhibition. On to `O=c1cc(-c2cc(O)c(O)c(-c3c(O)cc(O)c4c(=O)cc(-c5ccc(O)c(O)c5)oc34)c2)oc2cc(O)cc(O)c12`, for which the values for the Activity entry in series [1] and in series [3] were “Active” and 13%, respectively. The IC50 in series [2] is 33.5 µM.
`O=C1CC(c2cc(O)c(O)c(-c3c(O)cc(O)c4c(=O)cc(-c5ccc(O)c(O)c5)oc34)c2)Oc2cc(O)cc(O)c21` (racemic): the outcome in series [1] was Active. Also, in series [2], the IC50 was 128 µM.
For `O=Cc1ccc(O)cc1` [4-HYDROXYBENZALDEHYDE] the same measures were “Active” and 476000 µM.
For `O=C(O)/C=C/c1ccc(O)cc1` [COUMARIC ACID] the same measures were “Active” and 29700 µM.
For `COc1cc(/C=C/C(=O)O)ccc1O` [FERULATE] the same measures were “Active” and 75 µM.
Take `C[C@@H]1O[C@@H](OC[C@H]2O[C@@H](Oc3c(-c4ccc(O)c(O)c4)oc4cc(O)cc(O)c4c3=O)[C@H](O)[C@@H](O)[C@@H]2O)[C@H](O)[C@H](O)[C@H]1O` [RUTIN]: the concentration for half-maximal inhibition (IC50) in series [2] is 38.6 µM.
For the compound `COc1cc(C=O)ccc1O` [VANILLIN], the outcome in series [1] was Active. In series [2], the half-maximal inhibitory concentration (IC50) was 14400 µM.

The record behind these values is ChEMBL document CHEMBL4190302, “Antarctic Moss Biflavonoids Show High Antioxidant and Ultraviolet-Screening Activity” (J Nat Prod, 2017).
